Calls of active or inactive are those of the source. The calls are words filed in the database; no cut-off is given here.
Columns and labels:
[1] = test system: THP-1; assay: Immunomodulatory effect in human THP1 cells assessed as increase in LPS-induced TNF-alpha release at 20.2 uM after 24 hrs by sandwich ELISA relative to LPS; type: functional
Method in brief: (§1)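 THP-1 cells at 10⁶ cells/ml in RPMI 1640 with 10% heat-inactivated FCS. Co-incubated 24 h with compound (0.2–200 µM) plus E. coli 0127:B8 LPS 1 ng/ml, DMSO vehicle ≤0.2% final. TNF-α in supernatant expressed as % of LPS-induced release, mean ± SD of 6 samples.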

[2] = test system: THP-1; assay: Cytotoxicity against human THP1 cells assessed as LDH release at 20.2 uM; type: cell-based; conditions: thp-1, 20.2 µM
Method in brief: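 LDH leakage into the medium used as the cytotoxicity read-out, taken at the highest concentration tested.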

[3] = test system: PBMC; assay: Cytotoxicity against human PBMC assessed as LDH release at 20.2 uM; type: cell-based
[4] = test system: THP-1; assay: Toxicity in human THP1 cells assessed TNF-alpha release at 20.2 uM after 24 hrs by sandwich ELISA; type: cell-based; conditions: thp-1, 24 h
Method in brief: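 THP-1 in supplemented RPMI 1640 co-incubated 24 h with 20.2 µM compound and 1 ng/ml LPS, DMSO ≤0.2%. TNF-α release expressed as % of the LPS-only response, mean ± SD of 6 samples, Mann-Whitney U test.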

[5] = test system: PBMC; assay: Immunomodulatory effect in human PBMC cells assessed as increase in LPS-induced TNFalpha release at 20.2 uM after 18 hrs by flow cytometry analysis relative to LPS; type: functional
Method in brief: (§2)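 Human PBMC isolated from healthy-donor buffy coats on a Ficoll-Paque gradient. Cultured in RPMI 1640 with 10% heat-inactivated FCS, 2 mM L-glutamine and 50 µM 2-mercaptoethanol. 0.5 × 10⁶ cells exposed to 20.2 µM compound plus 10 ng/ml LPS, DMSO ≤0.1%, for 18 h at 37 °C in 5% CO₂. Supernatant cytokines measured by flow cytometric bead assay. Values are % of LPS alone, mean ± SD of 4 samples, two donors.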

[6] = test system: PBMC; assay: Immunomodulatory effect in human PBMC cells assessed as LPS-induced IL1-beta release at 20.2 uM after 18 hrs by flow cytometry analysis relative to LPS; type: functional; method in brief: as §2
[7] = test system: PBMC; assay: Immunostimulatory effect in human PBMC cells assessed as increase in […]/ionomycin-induce TNFalpha release at 20.2 uM after 18 hrs by flow cytometry analysis relative to PMA and ionomycin; type: functional
Method in brief: (§3)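 PBMC prepared from donor buffy coat on Ficoll-Paque and kept in supplemented RPMI 1640. Cells (0.5 × 10⁶) given 20.2 µM compound with PMA 3.33 ng/ml and ionomycin 500 nM (final) for 18 h at 37 °C, 5% CO₂. Supernatant IL-1β, IL-6, IL-8, IL-10 and TNF-α read by flow cytometry. Expressed relative to PMA/ionomycin alone, mean ± SD of 4 samples, two donors.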

[8] = test system: PBMC; assay: Immunostimulatory effect in human PBMC cells assessed as increase in […]/ionomycin-induce IL-10 release at 20.2 uM after 18 hrs by flow cytometry analysis relative to PMA and ionomycin; type: functional; method in brief: as §3
[9] = test system: PBMC; assay: Immunostimulatory effect in human PBMC cells assessed as increase in […]/ionomycin-induce IL-6 release at 20.2 uM after 18 hrs by flow cytometry analysis relative to PMA and ionomycin; type: functional; method in brief: as §3
[10] = test system: PBMC; assay: Immunostimulatory effect in human PBMC cells assessed as increase in […]/ionomycin-induce IL1-beta release at 20.2 uM after 18 hrs by flow cytometry analysis relative to PMA and ionomycin; type: functional; method in brief: as §3
[11] = test system: PBMC; assay: Immunostimulatory effect in human PBMC cells assessed as increase in […]/ionomycin-induce IL-8a release at 20.2 uM after 18 hrs by flow cytometry analysis relative to PMA and ionomycin; type: functional; method in brief: as §3
[12] = test system: PBMC; assay: Immunomodulatory effect in human PBMC cells assessed as decrease in LPS-induced IL-10 release at 20.2 uM after 18 hrs by flow cytometry analysis relative to LPS; type: functional; set-up: scale not given: the % may be the effect or the level left; method in brief: as §2
[13] = test system: PBMC; assay: Immunomodulatory effect in human PBMC cells assessed as decrease in LPS-induced IL-6 release at 20.2 uM after 18 hrs by flow cytometry analysis relative to LPS; type: functional; set-up: scale not given: the % may be the effect or the level left; method in brief: as §2
[14] = test system: PBMC; assay: Immunomodulatory effect in human PBMC cells assessed as decrease in LPS-induced IL-8a release at 20.2 uM after 18 hrs by flow cytometry analysis relative to LPS; type: functional; set-up: scale not given: the % may be the effect or the level left; method in brief: as §2
[15] = test system: THP-1; assay: Immunomodulatory effect in human THP1 cells assessed as increase in LPS-induced TNF-alpha release at 0.2 uM after 24 hrs by sandwich ELISA relative to LPS; type: functional; method in brief: as §1
[16] = test system: THP-1; assay: Immunomodulatory effect in human THP1 cells assessed as increase in LPS-induced TNF-alpha release at 2 uM after 24 hrs by sandwich ELISA relative to LPS; type: functional; method in brief: as §1
[17] = test system: THP-1; assay: Immunomodulatory effect in human THP1 cells assessed as increase in LPS-induced TNF-alpha release at 200 uM after 24 hrs by sandwich ELISA relative to LPS; type: functional; method in brief: as §1
[18] = test system: THP-1; assay: Immunomodulatory effect in human THP1 cells assessed as increase in LPS-induced TNF-alpha release after 24 hrs by sandwich ELISA relative to LPS; type: functional, cell-based; method in brief: as §1
[19] = test system: PBMC; assay: Immunomodulatory effect in human PBMC cells assessed as increase in LPS-induced IL-10 release at 20.2 uM after 18 hrs by flow cytometry analysis relative to LPS; type: functional; method in brief: as §2
[20] = test system: PBMC; assay: Immunomodulatory effect in human PBMC cells assessed as increase in LPS-induced IL-6 release at 20.2 uM after 18 hrs by flow cytometry analysis relative to LPS; type: functional; method in brief: as §2
[21] = test system: PBMC; assay: Immunomodulatory effect in human PBMC cells assessed as increase in LPS-induced IL-8a release at 20.2 uM after 18 hrs by flow cytometry analysis relative to LPS; type: functional; method in brief: as §2
[22] = test system: PBMC; assay: Immunomodulatory effect in human PBMC cells assessed as increase in LPS-induced TNF-alpha release at 20.2 uM after 24 hrs by sandwich ELISA; type: functional, cell-based

C[C@@H](NC(=O)CCCCN1C(=O)c2ccccc2S1(=O)=O)C(=O)N[C@@H](CCC(=O)O)C(N)=O
Activity [1]: 91% | Activity [2]: Non-toxic | Activity [3]: Non-toxic | Activity [4]: Non-toxic

C[C@H](NC(=O)COCCN1C(=O)c2ccccc2S1(=O)=O)C(=O)N[C@H](CCC(=O)O)C(=O)O
Activity [1]: 117% | Activity [5]: 104% | Activity [6]: 85% | Activity [7]: 124% | Activity [8]: 116% | Activity [9]: 91% | Activity [10]: 112% | Activity [11]: 104% | Activity [2]: Non-toxic | Activity [3]: Non-toxic | Activity [4]: Non-toxic | Activity [12]: 65.5% | Activity [13]: 86% | Activity [14]: 89.5%

C[C@H](NC(=O)C1=C2c3ccccc3S(=O)(=O)N2CCC1)C(=O)N[C@H](CCC(=O)O)C(N)=O
Activity [1]: 120.2% | Activity [15]: 90.3% | Activity [16]: 92.5% | Activity [17]: 204.3% | Activity [18]: Dose-dependent effect | Activity [5]: 115% | Activity [19]: 94% | Activity [20]: 103.5% | Activity [6]: 94% | Activity [21]: 98.5% | Activity [7]: 105.5% | Activity [8]: 88.5% | Activity [9]: 74% | Activity [10]: 88% | Activity [11]: 103% | Activity [2]: Non-toxic | Activity [3]: Non-toxic | Activity [4]: Non-toxic

C[C@H](NC(=O)CCCCN1C(=O)c2ccccc2S1(=O)=O)C(=O)N[C@@H](CCC(=O)O)C(N)=O
Activity [1]: 119.3% | Activity [2]: Non-toxic | Activity [3]: Non-toxic | Activity [4]: Non-toxic

C[C@H](NC(=O)CCCCN1C(=O)c2ccccc2S1(=O)=O)C(=O)N[C@H](CCC(=O)O)C(N)=O
Activity [1]: 114% | Activity [5]: 108.5% | Activity [19]: 98% | Activity [20]: 109% | Activity [6]: 106% | Activity [21]: 97.5% | Activity [7]: 96% | Activity [8]: 84.5% | Activity [9]: 81% | Activity [10]: 91.5% | Activity [11]: 103% | Activity [2]: Non-toxic | Activity [3]: Non-toxic | Activity [4]: Non-toxic

C[C@@H](NC(=O)CCCCN1C(=O)c2ccccc2S1(=O)=O)C(=O)N[C@H](CCC(=O)O)C(N)=O
Activity [1]: 115.3% | Activity [2]: Non-toxic | Activity [3]: Non-toxic | Activity [4]: Non-toxic

CC(=O)N[C@@H]1[C@@H](O[C@H](C)C(=O)N[C@@H](C)C(=O)N[C@@H](CCC(=O)O)C(N)=O)[C@H](O)[C@@H](CO)O[C@H]1O
Activity [22]: Active

C[C@H](NC(=O)COCCN1C(=O)c2ccccc2S1(=O)=O)C(=O)N[C@H](CCC(=O)O)C(N)=O
Activity [1]: 114.3% | Activity [5]: 104.5% | Activity [19]: 84.5% | Activity [20]: 95.5% | Activity [6]: 95.5% | Activity [7]: 83.5% | Activity [8]: 89.5% | Activity [9]: 63.5% | Activity [10]: 122% | Activity [11]: 110.5% | Activity [2]: Non-toxic | Activity [3]: Non-toxic | Activity [4]: Non-toxic | Activity [14]: 96.5%

From ChEMBL document CHEMBL1821722, “Design, synthesis and biological evaluation of novel desmuramyldipeptide analogs” (Eur J Med Chem, 2011)
